≈ marks a conversion by molar mass, not a printed value.
Experiments:
[1] = system: Mycobacterium tuberculosis; test: Antimycobacterial activity against Mycobacterium bovis BCG assessed as clolony forming unit at 125 ug/ml after 7 days; format: functional, variant bovis BCG
Summary of the method: (§1)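 M. bovis BCG exposed to agent, with or without sucrose or 2.5% dextran, in log-phase and stationary-phase cultures. Bactericidal activity read as viable count (log CFU/ml) at day 7 and day 21. Values given as means ± SD.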

[2] = system: Mycobacterium tuberculosis; test: Antimycobacterial activity against Mycobacterium bovis BCG assessed as clolony forming unit at 125 ug/ml after 21 days; format: functional, variant bovis BCG; summary of the method: as §1
[3] = system: Mycobacterium tuberculosis; test: Antimycobacterial activity against Mycobacterium bovis BCG assessed as clolony forming unit at 125 ug/ml after 7 days in presence of sucrose; format: functional, variant bovis BCG; summary of the method: as §1
[4] = system: Mycobacterium tuberculosis; test: Antimycobacterial activity against Mycobacterium bovis BCG assessed as clolony forming unit at 125 ug/ml after 21 days in presence of sucrose; format: functional, variant bovis BCG; summary of the method: as §1
[5] = system: Mycobacterium tuberculosis; test: Antimycobacterial activity against Mycobacterium bovis BCG assessed as clolony forming unit at 125 ug/ml after 7 days in presence of dextrin; format: functional, variant bovis BCG; summary of the method: as §1
[6] = system: Mycobacterium tuberculosis; test: Antimycobacterial activity against Mycobacterium bovis BCG assessed as clolony forming unit at 125 ug/ml after 21 days in presence of destrin; format: functional, variant bovis BCG; summary of the method: as §1
[7] = system: Mycobacterium tuberculosis; test: Antimycobacterial activity against Mycobacterium bovis BCG carrying pMV261; format: functional; settings: Mycobacterium tuberculosis variant bovis BCG
Summary of the method: (§2)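 MIC by agar method on 7H11 supplemented with OADC. M. bovis BCG carried empty pMV261, or pMV261 overexpressing EthA or EthR from the constitutive hsp60 promoter. Results reported as MIC ranges in µg/ml.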

[8] = system: Mycobacterium tuberculosis; test: Antimycobacterial activity against Mycobacterium bovis BCG carrying pMV261::ethA; format: functional; settings: Mycobacterium tuberculosis variant bovis BCG; summary of the method: as §2
[9] = system: Mycobacterium tuberculosis; test: Antimycobacterial activity against Mycobacterium bovis BCG carrying pMV261::ethR; format: functional; settings: Mycobacterium tuberculosis variant bovis BCG; summary of the method: as §2
[10] = system: Mycobacterium tuberculosis; test: Antimycobacterial activity against Mycobacterium bovis BCG assessed as clolony forming unit at 4 ug/ml after 7 days; format: functional, variant bovis BCG; summary of the method: as §1
[11] = system: Mycobacterium tuberculosis; test: Antimycobacterial activity against Mycobacterium bovis BCG assessed as clolony forming unit at 4 ug/ml after 21 days; format: functional, variant bovis BCG; summary of the method: as §1
[12] = system: Mycobacterium tuberculosis; test: Antimycobacterial activity against Mycobacterium bovis BCG assessed as clolony forming unit at 4 ug/ml after 7 days in presence of sucrose; format: functional, variant bovis BCG; summary of the method: as §1
[13] = system: Mycobacterium tuberculosis; test: Antimycobacterial activity against Mycobacterium bovis BCG assessed as clolony forming unit at 4 ug/ml after 21 days in presence of sucrose; format: functional, variant bovis BCG; summary of the method: as §1
[14] = system: Mycobacterium tuberculosis; test: Antimycobacterial activity against Mycobacterium bovis BCG assessed as clolony forming unit at 4 ug/ml after 7 days in presence of dextrin; format: functional, variant bovis BCG; summary of the method: as §1
[15] = system: Mycobacterium tuberculosis; test: Antimycobacterial activity against Mycobacterium bovis BCG assessed as clolony forming unit at 4 ug/ml after 21 days in presence of destrin; format: functional, variant bovis BCG; summary of the method: as §1
[16] = system: Mycobacterium tuberculosis; test: Antimycobacterial activity against Mycobacterium bovis BCG assessed as clolony forming unit at 313 ug/ml after 7 days; format: functional, variant bovis BCG; summary of the method: as §1
[17] = system: Mycobacterium tuberculosis; test: Antimycobacterial activity against Mycobacterium bovis BCG assessed as clolony forming unit at 313 ug/ml after 21 days; format: functional, variant bovis BCG; summary of the method: as §1
[18] = system: Mycobacterium tuberculosis; test: Antimycobacterial activity against Mycobacterium bovis BCG assessed as clolony forming unit at 313 ug/ml after 7 days in presence of sucrose; format: functional, variant bovis BCG; summary of the method: as §1
[19] = system: Mycobacterium tuberculosis; test: Antimycobacterial activity against Mycobacterium bovis BCG assessed as clolony forming unit at 313 ug/ml after 21 days in presence of sucrose; format: functional, variant bovis BCG; summary of the method: as §1
[20] = system: Mycobacterium tuberculosis; test: Antimycobacterial activity against Mycobacterium bovis BCG assessed as clolony forming unit at 313 ug/ml after 7 days in presence of dextrin; format: functional, variant bovis BCG; summary of the method: as §1
[21] = system: Mycobacterium tuberculosis; test: Antimycobacterial activity against Mycobacterium bovis BCG assessed as clolony forming unit at 313 ug/ml after 21 days in presence of destrin; format: functional, variant bovis BCG; summary of the method: as §1

CC(=O)N[C@@H]1[C@@H](O)[C@H](O)[C@@H](CO)O[C@H]1SC(=S)N1CCCC1
log10CFU/ml [1]: 4.55
log10CFU/ml [2]: 4.43
log10CFU/ml [3]: 6.25
log10CFU/ml [4]: 5.76
log10CFU/ml [5]: 6.07
log10CFU/ml [6]: 5.79
MIC [7]: 1 µg/mL (≈ 2.85 µM)
MIC [8]: 1 µg/mL (≈ 2.85 µM)
MIC [9]: 1 µg/mL (≈ 2.85 µM)

N.S=C(S)N1CCCC1 [PYRROLIDINE DITHIOCARBAMIC ACID, AMMONIUM SALT]
log10CFU/ml [10]: 4.65
log10CFU/ml [11]: 4.41
log10CFU/ml [12]: 6.05
log10CFU/ml [13]: 5.56
log10CFU/ml [14]: 6.93
log10CFU/ml [15]: 5.56
MIC [7]: 0.5 µg/mL
MIC [8]: 0.5 µg/mL
MIC [9]: 0.25 µg/mL

CC(=O)N[C@@H]1[C@@H](O)[C@H](O)[C@@H](CO)O[C@H]1SC(=S)N(C)C
log10CFU/ml [16]: 5.91
log10CFU/ml [17]: 5.2
log10CFU/ml [18]: 6.41
log10CFU/ml [19]: 5.78
log10CFU/ml [20]: 6.44
log10CFU/ml [21]: 5.91
MIC [7]: 10 µg/mL (≈ 30.8 µM)
MIC [8]: 10 µg/mL (≈ 30.8 µM)
MIC [9]: 10 µg/mL (≈ 30.8 µM)

CCc1cc(C(N)=S)ccn1 [ETHIONAMIDE]
MIC [7]: 1 µg/mL (≈ 6.02 µM)
MIC [8]: 0.5 µg/mL (≈ 3.01 µM)
MIC [9]: 10 µg/mL (≈ 60.2 µM)

Source: ChEMBL document CHEMBL1667806, “Synthesis and evaluation of anti-tubercular activity of new dithiocarbamate sugar derivatives” (2011)
